Screening data (PubChem BioAssay)
LMPTP inh: LMPTP (human) inhibition. P24666. recombinant LMPTP-A, OMFP fluorogenic substrate, fluorescence intensity. AID 651560. 0.22% of 360,000 active. inhibition, % at 20 µM;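 active means compounds that cut the enzyme signal by at least half of the control window in the single-dose screen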;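 further: plate controls were DMSO wells with enzyme plus substrate for no effect and substrate without enzyme for full effect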
Target sequence (P24666 whole entry, looked up): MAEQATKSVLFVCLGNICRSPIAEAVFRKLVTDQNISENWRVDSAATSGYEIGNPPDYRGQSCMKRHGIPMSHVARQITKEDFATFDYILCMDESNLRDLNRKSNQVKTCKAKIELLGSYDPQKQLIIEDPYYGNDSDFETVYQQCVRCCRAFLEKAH
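Material: LMPTP-A; amount: 0.625 nM enzyme; doses: single 20 µM dose; times: reaction 50 min, room temperature, dark; technique: fluorescence intensity of OMFP turnover product; benchmarks: no-enzyme and uninhibited controls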
rCAG binder: molecules binding r(CAG) RNA repeats. inhibition, % at 3 µM. 1.3% of 370,000 active. r(CAG) RNA repeat, TO-PRO-1 dye displacement fluorescence;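 active means inhibition above the plate cutoff, the mean of all test compounds on that plate plus 3 SD, cut at about 35% in these data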;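 further: 0% = DMSO alone and 100% = 100 µM mitoxantrone as full dye displacement; higher means more dye released from RNA so lower well fluorescence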
NadD inh: NadD (S. aureus) enzyme inhibition | inhibition, % at 20 µM | 0.78% of 360,000 active | AID 602399 | purified NadD enzyme, colorimetric absorbance read-out; in the data active means inhibition above about 26%
Scp1 inh: blocks human Scp-1 phosphatase activity. Q9GZU7. Recombinant Scp1, phosphopeptide, malachite green phosphate absorbance. inhibition, % at 20 µM. 0.88% of 340,000 active;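 active means inhibition above about 50% at 20 µM, limit read from the data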;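 further: plate controls were DMSO wells with enzyme for no effect and wells lacking enzyme for full effect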
Target sequence (Q9GZU7 76-261 limits assumed): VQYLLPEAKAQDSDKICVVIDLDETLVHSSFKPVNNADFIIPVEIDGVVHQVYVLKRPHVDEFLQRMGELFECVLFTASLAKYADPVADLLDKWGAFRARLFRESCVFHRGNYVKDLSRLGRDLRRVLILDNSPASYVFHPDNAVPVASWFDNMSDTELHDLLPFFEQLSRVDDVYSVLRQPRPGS
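Material: truncated SCP-1 phosphatase (76-261aa) / Buffer or medium: 50 mM Tris acetate pH 5.5, 0.005% Tween-20, 10 mM MgCl2 / Compound dosing: one concentration, 20 µM, with 1.0% DMSO / Incubation: 45 min room-temperature reaction, 5 min colour, 30 min stabiliser / Detection: colorimetric free-phosphate detection, absorbance 630 nm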
STEP block: blocks human striatal-enriched tyrosine phosphatase; recombinant STEP, OMFP fluorogenic substrate, fluorescence; inhibition, % at 20 µM; 0.25% of 360,000 active; AID 588621;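 active means inhibition at 20 µM, scaled per plate between control wells, above about 37%, limit read from the data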;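 further: 0% = DMSO with enzyme and substrate and 100% = substrate only without enzyme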
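Assay system: isolated STEP enzyme / Timing: 20 min at room temperature, dark / Doses: 20 µM, 1% DMSO / Technique: fluorescence intensity, excitation 480 nm, emission 540 nm / Reagent: fluorogenic phosphatase substrate OMFP at 25 µM final / Measure: percent inhibition scaled to no-enzyme and uninhibited-enzyme controls, plate-pattern corrected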
Scp-1 conf: Scp-1 (human) inhibition, single-dose confirmed; shares compounds with Scp1 inh; recombinant SCP-1 catalytic domain, phosphate release, malachite green absorbance; inhibition, % at 20 µM; 61% of 2,500 active; AID 540281;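 further: plate controls were DMSO with enzyme for no effect and buffer wells lacking enzyme for full effect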
MG interference: counter-screen for Scp-1 inhibitors: colorimetric interference | shares compounds with Scp1 inh | Colorimetric interference counterscreen, malachite green absorbance 630 nm | apparent inhibition (interference), % at 20 µM | 2,500 tested, under 10 active;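 further: compounds added after enzyme reaction finished so only phosphate colour detection is probed; plate controls were DMSO wells with completed Scp-1 reaction for no effect and substrate wells lacking enzyme for full effect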
Scp-1 Tm shift: binds human Scp-1, shifting its melting temperature; shares compounds with Scp1 inh; Recombinant SCP1, Sypro Orange thermal shift Tm; thermal shift relative to vanadate control, % at 40 µM; 25% of 1,500 active;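 active means substances whose mean melting-temperature shift, as a percentage of the reference inhibitor's shift, reaches about 5.3%, limit read from the data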;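 further: 0% = Tm of DMSO wells and 100% = Tm with sodium orthovanadate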
An asterisk follows results filed as active; x = no result shown. This is a sample that favours compounds with a hit; in the whole collection about 2.6% have one here.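 How the source made its calls, unless noted: active means inhibition of at least 30% at 20 µM; inactive means the rest.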

SMILES	LMPTP inh	rCAG binder	NadD inh	Scp1 inh	STEP block	Scp-1 conf	MG interference	Scp-1 Tm shift
O=C(Nc1ccc2c(c1)OCO2)OC1CCC12CCC(c1ccccc1)CC2 (stereo not drawn)	x	5	x	x	x	x	x	x
O=C(CSc1nc(-c2ccccc2)nc2ccccc12)Nc1cccc(C(=O)O)c1	0	31	5	24	2	x	x	x
CCOn1c(=O)c(-c2cccc3ccccc23)[n+]([O-])c2ccccc21	-1	-3	4	58*	-3	-24	-22	x
CCCCNC(=O)C[C@H]1C[C@@]2(C(=O)OC)C(=C[C@H](C3CCCC3)O[C@@H]2C)N(CCC2=CCCCC2)C1=O	x	4	x	x	x	x	x	x
Cc1ccc(-c2nnc3n2N=C(c2ccc(-c4ccccc4)cc2)CS3)cc1	x	10	x	x	x	x	x	x
C[N+]1(CN2C(=O)C3C4C=CC(C4)C3C2=O)CCCCC1 (stereo not drawn)	-3	2	11	103*	-2	89*	-7	3
O=C(CSc1nnc(COc2ccccc2)n1Cc1ccco1)Nc1ccc2c(c1)OCO2	x	3	x	x	x	x	x	x
O=C(N/N=C/c1ccccn1)c1cc(-c2ccc(Br)s2)[nH]n1	1	13	6	67*	34	52*	-8	-13
O=C(O)CCN1C(=O)/C(=C\c2cccc(OCc3ccccc3)c2)SC1=S	2	7	7	25	5	x	x	x
N=c1c(S(=O)(=O)c2ccccc2)cc2c(=O)n3ccccc3nc2n1C1CCCC1	4	0	23	10	-1	x	x	x
CCC(=O)N1CCC(C(=O)NC2CCCc3ccccc32)CC1 (stereo not drawn)	x	-1	x	x	x	x	x	x
O=C(O)c1cccc2cc(-c3ccccc3)oc(=O)c12	-1	-1	-6	-13	2	x	x	x
CCc1ccc(OCc2cccc(C(=O)N/N=C\c3cnn(C)c3C)c2)cc1	14	0	-6	66*	4	78*	-4	-6
COc1ccc2[nH]c3c(c2c1)CCN[C@]31C(=O)N(C)c2ccccc21	x	2	x	x	x	x	x	x
CN1C(=O)C[C@@](C#N)(C(=O)N2CCCC2)[C@H]1c1ccccc1	x	3	x	x	x	x	x	x
CC(C)CN1C(=O)[C@]2(CC(=O)N(C)C2c2ccccc2)c2cc(-n3cc(CN(C)C)nn3)ccc21 (stereo partly drawn)	x	-2	x	x	x	x	x	x
Cc1ccc(Cn2cc(CN3[C@@H](CC(C)C)COc4cc(Br)ccc4S3(=O)=O)nn2)cc1	x	5	x	x	x	x	x	x
COc1ccc(C(=O)C2(C(=O)NC3CCCC3)CC(c3ccccc3C(F)(F)F)=NO2)cc1 (stereo not drawn)	x	-1	x	x	x	x	x	x
Cc1ccc(C)c(NC(=O)CN(C)C(=O)c2cc(-c3cccs3)nn2-c2ccccc2)c1	3	0	-8	56*	1	-9	-8	x
CCc1nnc(NC(=O)CCC(=O)N2CCN(C3c4ccccc4-c4ccccc43)CC2)s1	0	-3	0	72*	1	-21	-12	x
O=C(O)c1ccc([N+](=O)[O-])c(CS(=O)(=O)c2ccc(Cl)cc2)c1	-1	-2	-5	66*	-1	4	-15	x
O=C(O)c1cc(-c2ccc(/C=N/NC(=S)Nc3ccccc3)o2)ccc1Cl	1	26	-3	52*	1	59*	-2	12*
O=C(O)COc1ccc2nsnc2c1Cl	0	5	3	0	3	x	x	x
CCN(c1ccccc1)S(=O)(=O)c1ccc2[nH]cc(C(=O)N3CCOCC3)c(=O)c2c1	0	3	2	52*	13	40*	-4	-5
CC(NCc1ccco1)C(=O)N1CCN(c2cccc(C(F)(F)F)c2)CC1 (stereo not drawn)	x	0	x	x	x	x	x	x
SMILES	LMPTP inh	rCAG binder	NadD inh	Scp1 inh	STEP block	Scp-1 conf	MG interference	Scp-1 Tm shift
Cc1cc(C)c(C(=O)Nc2ccc(S(=O)(=O)Nc3onc(C)c3C)cc2)c(C)c1	0	14	-4	-9	3	x	x	x
O=C(N/N=C/c1cc([N+](=O)[O-])ccc1Cl)c1ccc2nc[nH]c2c1	-1	4	-2	55*	2	28	-2	x
Oc1ccc(C[C@@H](CN2CCC[C@@H]2CN2C(=S)NC[C@@H]2Cc2ccccc2)N2C[C@H](Cc3ccccc3)N(CCc3ccccc3)C2=S)cc1	3	13	20	x	0	x	x	x
CCOC(=O)C1=C(C)c2ccccc2OC1(CC)C(=O)OCC (stereo not drawn)	0	1	-3	-7	0	x	x	x
COc1ccc2[nH]cc(/C=C/c3cc[n+](C)cc3)c2c1	4	-45	20	58*	-2	-21	-18	x
COc1ccc(C(=O)NCc2nnc(SCC(=O)Nc3ccccc3F)o2)cc1	-1	4	3	52*	-1	-24	-19	x
Cc1ccc(C(=O)NCCCNC(=O)COc2ccccc2Cl)cn1	-1	2	1	58*	-1	-5	-9	x
